ChEMBL document CHEMBL1127482 (J Med Chem, 1994)
*1 amine or outer side, *2 acyl side, *3 side chain or, on linkers, in order; H or OH if unused. Where a SMILES comes first, the peptide text is derived from it. Bridges are numbered along the chain shown (N, C = ends). X1 = O=C(CC1(S[*:2])CCCCC1)[*:1]

How the values were obtained:
Homo sapiens = organism: Homo sapiens; assay: Inhibition of 10 uM ADP induced platelet aggregation in human platelet rich citreated plasma (PRP); format: functional
Summary of the method: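 Aggregation is read as the increase in light transmission in an aggregometer, with platelets used within 3 h of collection. IC50 comes from regression of dose-response curves for inhibition of maximal aggregation, adjusted against a standard run in each experiment.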

[1] = biological target: Integrin alpha-IIb/beta-3 (Homo sapiens, UniProt P05106+P08514); assay: Binding affinity against integrin alpha 2b-beta 3 in enzyme linked immunosorbent assay (ELISA); format: protein-complex assay
Summary of the method: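 Purified human platelet αIIbβ3 (from outdated platelets, octyl glucoside extract) in TBS with 20 mM octyl glucoside, 2 mM MgCl2 and 2 mM CaCl2 binds to plate-coated human fibrinogen (10 µg/mL in TBS) with 10-fold serial peptide dilutions for 3 h at room temperature. Bound receptor is detected with rabbit anti-αIIbβ3, then HRP anti-rabbit IgG, with o-phenylenediamine/H2O2 at pH 5.0. IC50 is reported.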

Integrin alpha-5/beta-1 = Integrin alpha-5/beta-1 (Homo sapiens, UniProt P05556+P08648); assay: Binding affinity against integrin alpha5-beta1 in enzyme linked immunosorbent assay (ELISA); format: protein-complex assay
Integrin alpha-V/beta-5 = Integrin alpha-V/beta-5 (Homo sapiens, UniProt P06756+P18084); assay: Binding affinity against integrin alpha V-beta5 in enzyme linked immunosorbent assay (ELISA); format: protein-complex assay
Summary of the method: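 It is added to wells coated with human vitronectin in 0.1 M carbonate, pH 9.6, with 10-fold serial peptide dilutions for 3 h at room temperature. Detection uses rabbit anti-VnR, HRP anti-rabbit IgG and o-phenylenediamine/H2O2.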

Canis familiaris = organism: Canis familiaris; assay: Effect of compound on template bleeding time in dogs; format: functional, Canis lupus familiaris

Integrin alpha-V/beta-5, sequence (P06756 31-889 limits assumed): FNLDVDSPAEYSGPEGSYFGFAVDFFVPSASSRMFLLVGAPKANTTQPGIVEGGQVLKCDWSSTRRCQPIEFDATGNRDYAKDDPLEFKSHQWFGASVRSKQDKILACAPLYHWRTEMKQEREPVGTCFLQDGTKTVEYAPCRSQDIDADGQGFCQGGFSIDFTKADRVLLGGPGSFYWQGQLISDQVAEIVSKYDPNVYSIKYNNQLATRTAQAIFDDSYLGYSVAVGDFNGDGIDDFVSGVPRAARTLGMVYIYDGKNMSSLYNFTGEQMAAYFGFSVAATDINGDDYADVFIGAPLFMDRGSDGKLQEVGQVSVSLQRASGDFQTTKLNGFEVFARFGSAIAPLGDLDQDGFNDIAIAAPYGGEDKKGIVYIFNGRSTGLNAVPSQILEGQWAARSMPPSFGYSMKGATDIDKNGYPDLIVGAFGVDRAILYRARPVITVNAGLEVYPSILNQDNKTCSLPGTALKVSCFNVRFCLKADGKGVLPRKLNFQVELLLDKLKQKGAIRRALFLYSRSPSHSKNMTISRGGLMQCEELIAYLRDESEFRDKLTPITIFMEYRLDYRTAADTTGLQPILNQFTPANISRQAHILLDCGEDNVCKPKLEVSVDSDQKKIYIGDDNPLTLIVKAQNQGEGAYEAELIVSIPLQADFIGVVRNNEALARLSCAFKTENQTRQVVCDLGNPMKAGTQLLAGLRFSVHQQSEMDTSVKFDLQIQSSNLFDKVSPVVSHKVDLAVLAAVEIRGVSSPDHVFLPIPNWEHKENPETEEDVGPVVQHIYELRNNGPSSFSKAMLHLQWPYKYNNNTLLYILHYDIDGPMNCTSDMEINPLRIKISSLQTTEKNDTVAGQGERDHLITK
Integrin alpha-V/beta-5, sequence (P06756 891-1048 limits assumed): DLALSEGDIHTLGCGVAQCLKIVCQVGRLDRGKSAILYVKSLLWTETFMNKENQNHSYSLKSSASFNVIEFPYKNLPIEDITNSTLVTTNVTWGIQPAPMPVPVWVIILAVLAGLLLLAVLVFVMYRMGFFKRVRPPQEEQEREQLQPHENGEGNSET
Integrin alpha-V/beta-5, sequence (P18084 24-799 limits assumed): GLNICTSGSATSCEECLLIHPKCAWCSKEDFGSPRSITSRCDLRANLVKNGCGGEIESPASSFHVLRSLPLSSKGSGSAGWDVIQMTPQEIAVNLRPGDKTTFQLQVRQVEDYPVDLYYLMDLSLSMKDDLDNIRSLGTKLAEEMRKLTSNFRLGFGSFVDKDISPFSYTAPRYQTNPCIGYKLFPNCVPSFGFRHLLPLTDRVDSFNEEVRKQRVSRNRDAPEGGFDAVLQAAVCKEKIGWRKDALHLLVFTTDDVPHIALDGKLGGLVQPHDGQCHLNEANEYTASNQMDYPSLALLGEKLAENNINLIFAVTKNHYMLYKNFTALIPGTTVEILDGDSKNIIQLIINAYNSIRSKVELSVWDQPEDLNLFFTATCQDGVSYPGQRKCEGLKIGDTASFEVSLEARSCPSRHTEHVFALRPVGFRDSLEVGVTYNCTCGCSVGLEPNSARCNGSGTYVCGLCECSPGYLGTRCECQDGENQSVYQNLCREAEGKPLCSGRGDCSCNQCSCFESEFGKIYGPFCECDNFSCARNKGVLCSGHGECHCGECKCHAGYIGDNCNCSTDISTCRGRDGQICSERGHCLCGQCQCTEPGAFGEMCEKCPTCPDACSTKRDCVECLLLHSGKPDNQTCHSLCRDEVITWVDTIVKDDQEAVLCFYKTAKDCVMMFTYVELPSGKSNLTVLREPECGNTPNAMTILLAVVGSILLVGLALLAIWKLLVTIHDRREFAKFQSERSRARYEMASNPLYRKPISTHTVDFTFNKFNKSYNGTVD
Integrin alpha-IIb/beta-3, sequence (P05106 27-788 limits assumed): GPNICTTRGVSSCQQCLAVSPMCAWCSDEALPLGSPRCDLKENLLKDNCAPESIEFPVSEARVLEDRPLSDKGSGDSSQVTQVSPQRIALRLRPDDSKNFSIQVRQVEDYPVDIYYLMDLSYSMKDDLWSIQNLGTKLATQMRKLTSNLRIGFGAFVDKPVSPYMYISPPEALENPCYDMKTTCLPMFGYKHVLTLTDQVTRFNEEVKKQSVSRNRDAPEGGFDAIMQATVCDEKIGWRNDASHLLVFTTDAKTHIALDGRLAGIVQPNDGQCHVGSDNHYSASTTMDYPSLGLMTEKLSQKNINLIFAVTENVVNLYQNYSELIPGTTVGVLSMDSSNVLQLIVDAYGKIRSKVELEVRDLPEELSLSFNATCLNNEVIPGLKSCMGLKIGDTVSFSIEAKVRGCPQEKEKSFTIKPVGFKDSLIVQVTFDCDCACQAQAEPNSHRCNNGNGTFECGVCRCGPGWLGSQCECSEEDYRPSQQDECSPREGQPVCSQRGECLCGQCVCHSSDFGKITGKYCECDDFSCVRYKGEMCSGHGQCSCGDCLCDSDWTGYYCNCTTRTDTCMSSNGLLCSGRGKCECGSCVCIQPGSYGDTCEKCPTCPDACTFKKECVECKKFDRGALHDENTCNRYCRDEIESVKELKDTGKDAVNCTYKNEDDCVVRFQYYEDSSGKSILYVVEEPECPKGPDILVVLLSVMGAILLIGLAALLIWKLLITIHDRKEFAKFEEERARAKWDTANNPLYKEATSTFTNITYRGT
Integrin alpha-IIb/beta-3, sequence (P08514 32-887 limits assumed): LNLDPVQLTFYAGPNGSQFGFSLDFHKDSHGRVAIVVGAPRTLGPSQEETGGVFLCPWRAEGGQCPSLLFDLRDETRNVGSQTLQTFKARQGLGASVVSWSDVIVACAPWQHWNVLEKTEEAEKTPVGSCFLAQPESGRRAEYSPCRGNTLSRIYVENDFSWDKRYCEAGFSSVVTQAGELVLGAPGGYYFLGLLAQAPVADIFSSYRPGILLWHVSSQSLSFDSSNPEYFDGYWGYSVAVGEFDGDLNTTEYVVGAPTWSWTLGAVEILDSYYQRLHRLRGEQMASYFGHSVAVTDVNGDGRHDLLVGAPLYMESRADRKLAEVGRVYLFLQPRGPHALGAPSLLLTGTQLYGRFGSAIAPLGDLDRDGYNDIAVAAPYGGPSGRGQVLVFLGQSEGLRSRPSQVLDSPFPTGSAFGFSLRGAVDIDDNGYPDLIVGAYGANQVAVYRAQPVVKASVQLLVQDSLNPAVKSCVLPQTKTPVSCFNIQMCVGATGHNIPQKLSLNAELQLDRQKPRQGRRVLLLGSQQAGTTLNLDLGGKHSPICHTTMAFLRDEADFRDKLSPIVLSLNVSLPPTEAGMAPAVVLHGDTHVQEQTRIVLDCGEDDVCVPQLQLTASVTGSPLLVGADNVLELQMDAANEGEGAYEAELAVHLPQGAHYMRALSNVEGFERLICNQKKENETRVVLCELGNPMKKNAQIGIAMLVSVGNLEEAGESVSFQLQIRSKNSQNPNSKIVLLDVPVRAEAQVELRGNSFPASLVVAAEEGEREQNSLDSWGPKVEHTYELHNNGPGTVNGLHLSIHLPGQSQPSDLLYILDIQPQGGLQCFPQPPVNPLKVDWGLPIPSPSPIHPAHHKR
Integrin alpha-IIb/beta-3, sequence (P08514 891-1039 limits assumed): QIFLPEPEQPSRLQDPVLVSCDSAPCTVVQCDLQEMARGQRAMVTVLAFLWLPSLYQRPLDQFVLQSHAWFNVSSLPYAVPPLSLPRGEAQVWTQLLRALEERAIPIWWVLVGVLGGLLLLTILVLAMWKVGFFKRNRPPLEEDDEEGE

SMILES | IC50 (Homo sapiens) [nM] | IC50 [1] [nM] | IC50 (Integrin alpha-5/beta-1) [nM] | IC50 (Integrin alpha-V/beta-5) [nM] | Bleeding time (Canis familiaris) [min]
CCCCOc1ccc(C[C@@H]2NC(=O)[C@H](CC(=O)O)NC(=O)CNC(=O)[C@H](CCCNC(=N)N)NC(=O)[C@H](Cc3c[nH]cn3)NC(=O)CNC(=O)[C@@H](NC(=O)[C@@H](N)CCCNC(=N)N)C3(CCCCC3)SSC[C@@H](C(=O)N[C@@H](CCCNC(=N)N)C(=O)O)NC(=O)[C@H](CCCNC(=N)N)NC2=O)cc1 | 350 | 30 | – | – | –
N=C(N)NCCC[C@H](NC(=O)[C@@H]1CSSC2(CCCCC2)[C@H](NC(=O)[C@@H](N)CCCNC(=N)N)C(=O)NCC(=O)N[C@@H](Cc2c[nH]cn2)C(=O)N[C@@H](CCCNC(=N)N)C(=O)NCC(=O)N[C@@H](CC(=O)O)C(=O)N[C@@H](Cc2ccc(Cl)cc2)C(=O)N[C@@H](CCCNC(=N)N)C(=O)N1)C(=O)O | 730 | – | 870 | 15300 | –
NC(N)=NCCC[C@H](NC(=O)[C@@H]1CSSC2(CCCCC2)[C@H](NC(=O)[C@@H](N)CCCN=C(N)N)C(=O)NCC(=O)N[C@@H](Cc2c[nH]cn2)C(=O)N[C@@H](CCCN=C(N)N)C(=O)NCC(=O)N[C@@H](CC(=O)O)C(=O)N[C@@H](Cc2ccccc2)C(=O)N[C@@H](CCCN=C(N)N)C(=O)N1)C(=O)O | 620 | 40 | – | – | –
COc1ccc(C[C@@H]2NC(=O)[C@H](CC(=O)O)NC(=O)CNC(=O)[C@H](CCCN=C(N)N)NC(=O)[C@H](Cc3c[nH]cn3)NC(=O)[C@H](CCCN=C(N)N)NC(=O)[C@@H](NC(=O)[C@@H](N)CCCN=C(N)N)C3(CCCCC3)SSC[C@@H](C(=O)N[C@@H](CCCN=C(N)N)C(=O)O)NC(=O)[C@H](CCCN=C(N)N)NC2=O)cc1 | 440 | 70 | – | – | –
CC(C)C[C@@H]1NC(=O)[C@H](CC(=O)O)NC(=O)CNC(=O)[C@H](CCCNC(=N)N)NC(=O)[C@H](Cc2c[nH]cn2)NC(=O)CNC(=O)[C@@H](NC(=O)[C@@H](N)CCCNC(=N)N)C2(CCCC2)SSC[C@@H](C(=O)N[C@@H](CCCNC(=N)N)C(=O)O)NC(=O)[C@H](CCCNC(=N)N)NC1=O | 4100 | 30 | – | 340 | –
COc1ccc(C[C@@H]2NC(=O)[C@H](CC(=O)O)NC(=O)CNC(=O)[C@H](CCCNC(=N)N)NC(=O)[C@@H]3CCCN3C(=O)[C@H](CC(N)=O)NC(=O)[C@@H](NC(C)=O)CSSC[C@@H](C(N)=O)NC(=O)[C@H](C)NC2=O)cc1 | – | – | – | – | >30
COc1ccc(C[C@@H]2NC(=O)[C@H](CC(=O)O)NC(=O)CNC(=O)[C@H](CCCNC(=N)N)NC(=O)[C@@H]3CCCN3C(=O)[C@H](CC(N)=O)NC(=O)[C@@H](NC(C)=O)CSSC[C@@H](C(N)=O)NC(=O)[C@H](CCC(=O)O)NC2=O)cc1 | – | – | – | – | > 30
COc1ccc(C[C@@H]2NC(=O)[C@H](CC(=O)O)NC(=O)CNC(=O)[C@H](CCCN=C(N)N)NC(=O)[C@@H]3CCCN3C(=O)[C@H](CC(N)=O)NC(=O)[C@@H](NC(C)=O)CSSC[C@@H](C(N)=O)NC(=O)[C@H](CCCN=C(N)N)NC2=O)cc1 | – | – | – | – | 3
NC(N)=NCCC[C@H](NC(=O)[C@@H]1CSSC2(CCCCC2)[C@H](NC(=O)[C@@H](N)CCCN=C(N)N)C(=O)NCC(=O)N[C@@H](Cc2c[nH]cn2)C(=O)N[C@@H](CCCN=C(N)N)C(=O)NCC(=O)N[C@@H](CC(=O)O)C(=O)N[C@@H](Cc2ccc3ccccc3c2)C(=O)N[C@@H](CCCN=C(N)N)C(=O)N1)C(=O)O | 440 | 70 | 7720 | – | –
NC(N)=NCCC[C@H](NC(=O)[C@@H]1CSSC2(CCCCC2)[C@H](NC(=O)[C@@H](N)CCCN=C(N)N)C(=O)NCC(=O)N[C@@H](Cc2c[nH]cn2)C(=O)N[C@@H](CCCN=C(N)N)C(=O)NCC(=O)N[C@@H](CC(=O)O)C(=O)N[C@@H](c2ccccc2)C(=O)N[C@@H](CCCN=C(N)N)C(=O)N1)C(=O)O | 680 | 20 | – | – | –
CC(C)C[C@@H]1NC(=O)[C@H](CC(=O)O)NC(=O)CNC(=O)[C@H](CCCNC(=N)N)NC(=O)[C@H](Cc2c[nH]cn2)NC(=O)CNC(=O)[C@@H](NC(=O)[C@@H](N)CCCNC(=N)N)C(C)(C)SSC[C@@H](C(=O)N[C@@H](CCCNC(=N)N)C(=O)O)NC(=O)[C@H](CCCNC(=N)N)NC1=O | 9600 | 40 | – | 4930 | –
COc1ccc(C[C@@H]2NC(=O)[C@H](CC(=O)O)NC(=O)CNC(=O)[C@H](CCCNC(=N)N)NC(=O)[C@@H]3CCCN3C(=O)[C@H](CC(N)=O)NC(=O)[C@@H](NC(C)=O)CSSC[C@@H](C(N)=O)NC(=O)[C@H](CC(C)C)NC2=O)cc1 | – | – | – | – | 21
CC(C)C[C@@H]1NC(=O)[C@H](CC(=O)O)NC(=O)CNC(=O)[C@H](CCCNC(=N)N)NC(=O)[C@H](Cc2c[nH]cn2)NC(=O)CNC(=O)[C@@H](NC(=O)[C@@H](N)CCCNC(=N)N)C2(CCCCC2)SSC[C@@H](C(=O)N[C@@H](CCCNC(=N)N)C(=O)O)NC(=O)[C@H](CCCNC(=N)N)NC1=O | 3000 | 400 | – | 1580 | –
CC[C@H](C)[C@@H]1NC(=O)[C@@H](NC(C)=O)CSSC[C@@H](C(N)=O)NC(=O)[C@H](CCCN=C(N)N)NC(=O)[C@H](Cc2ccc([N+](=O)[O-])cc2)NC(=O)[C@H](CC(=O)O)NC(=O)CNC(=O)[C@H](CCCN=C(N)N)NC(=O)[C@@H]2CCCN2C1=O | 210 | 430 | 1200 | 4300 | –
COc1ccc(C[C@@H]2NC(=O)[C@H](CC(=O)O)NC(=O)CNC(=O)[C@H](CCCCN)NC(=O)[C@@H]3CCCN3C(=O)[C@H](CC(N)=O)NC(=O)[C@@H](NC(C)=O)CSSC[C@@H](C(N)=O)NC(=O)[C@H](CCCN=C(N)N)NC2=O)cc1 | – | – | – | – | 3.5
CC(C)C[C@@H]1NC(=O)[C@H](CC(=O)O)NC(=O)CNC(=O)[C@H](CCCNC(=N)N)NC(=O)[C@H](Cc2c[nH]cn2)NC(=O)CNC(=O)[C@H](NC(=O)[C@@H](N)CCCNC(=N)N)C(C)(C)SSC[C@@H](C(=O)N[C@@H](CCCNC(=N)N)C(=O)O)NC(=O)[C@H](CCCNC(=N)N)NC1=O | 4100 | 150 | – | 10000 | –
CC(C)C[C@@H]1NC(=O)[C@H](CC(=O)O)NC(=O)CNC(=O)[C@H](CCCNC(=N)N)NC(=O)[C@H](Cc2c[nH]cn2)NC(=O)CNC(=O)CC2(CCCCC2)SSC[C@@H](C(=O)N[C@@H](C)C(=O)O)NC(=O)[C@H](CCCNC(=N)N)NC1=O (GHRGDLRCA-OH; linker N-8 via X1) | 5900 | 20 | – | 10000 | –

Now from value to molecule, other results behind:

IC50 (Homo sapiens) [nM] | IC50 [1] [nM] | IC50 (Integrin alpha-5/beta-1) [nM] | IC50 (Integrin alpha-V/beta-5) [nM] | SMILES | Bleeding time (Canis familiaris) [min]
– | 10 | 4190 | 4030 | N=C(N)NCCC[C@H](NC(=O)[C@@H]1CSSC2(CCCCC2)[C@H](NC(=O)[C@@H](N)CCCNC(=N)N)C(=O)NCC(=O)N[C@@H](Cc2c[nH]cn2)C(=O)N[C@@H](CCCNC(=N)N)C(=O)NCC(=O)N[C@@H](CC(=O)O)C(=O)N[C@@H](Cc2ccc(I)cc2)C(=O)N[C@@H](CCCNC(=N)N)C(=O)N1)C(=O)O | –
– | 20 | 980 | 1050 | COc1ccc(C[C@@H]2NC(=O)[C@H](CC(=O)O)NC(=O)CNC(=O)[C@H](CCCNC(=N)N)NC(=O)[C@H](Cc3c[nH]cn3)NC(=O)CNC(=O)[C@@H](NC(=O)[C@@H](N)CCCNC(=N)N)C3(CCCCC3)SSC[C@@H](C(=O)N[C@@H](CCCNC(=N)N)C(=O)O)NC(=O)[C@H](CCCNC(=N)N)NC2=O)cc1 | –
220 | 4 | 10000 | 8400 | CCOc1ccc(C[C@@H]2NC(=O)[C@H](CC(=O)O)NC(=O)CNC(=O)[C@H](CCCN=C(N)N)NC(=O)[C@@H]3CCCN3C(=O)[C@H](CC(N)=O)NC(=O)[C@@H](NC(C)=O)CSSC[C@@H](C(N)=O)NC(=O)[C@H](CCCN=C(N)N)NC2=O)cc1 | –
840 | 17 | – | 4800 | CC(=O)N[C@H]1CSSC[C@@H](C(N)=O)NC(=O)[C@H](CCCN=C(N)N)NC(=O)[C@H](Cc2ccc([N+](=O)[O-])cc2)NC(=O)[C@H](CC(=O)O)NC(=O)CNC(=O)[C@H](CCCN=C(N)N)NC(=O)[C@@H]2CCCN2C(=O)[C@H](CC(N)=O)NC1=O | –
– | 16 | 6000 | > 10000 | CCCCOc1ccc(C[C@@H]2NC(=O)[C@H](CC(=O)O)NC(=O)CNC(=O)[C@H](CCCNC(=N)N)NC(=O)[C@@H]3CCCN3C(=O)[C@H]([C@@H](C)CC)NC(=O)[C@@H](NC(C)=O)CSSC[C@@H](C(N)=O)NC(=O)[C@H](CCCNC(=N)N)NC2=O)cc1 | –
280 | 2 | – | – | CC[C@H](C)[C@@H]1NC(=O)[C@H](NC(C)=O)C(C)(C)SSC[C@@H](C(N)=O)NC(=O)[C@H](CCCNC(=N)N)NC(=O)[C@H](Cc2ccc(OC)cc2)NC(=O)[C@H](CC(=O)O)NC(=O)CNC(=O)[C@H](CCCNC(=N)N)NC(=O)[C@@H]2CCCN2C1=O | –
450 | 14 | 2100 | 10000 | CC[C@H](C)[C@@H]1NC(=O)[C@@H](NC(C)=O)CSSC[C@@H](C(N)=O)NC(=O)[C@H](CCCN=C(N)N)NC(=O)[C@H](Cc2ccccc2)NC(=O)[C@H](CC(=O)O)NC(=O)CNC(=O)[C@H](CCCN=C(N)N)NC(=O)[C@@H]2CCCN2C1=O (Ac-CIPRGDFRC-NH2; disulfide 1-9) | –
– | 3 | 4500 | > 10000 | CC[C@H](C)[C@@H]1NC(=O)[C@@H](NC(C)=O)CSSC[C@@H](C(N)=O)NC(=O)[C@H](CCCNC(=N)N)NC(=O)[C@H](Cc2ccc(O)cc2)NC(=O)[C@H](CC(=O)O)NC(=O)CNC(=O)[C@H](CCCNC(=N)N)NC(=O)[C@@H]2CCCN2C1=O (Ac-CIPRGDYRC-NH2; disulfide 1-9) | –
